Measured values: ChEMBL document CHEMBL4813947, “New dual ATP-competitive inhibitors of bacterial DNA gyrase and topoisomerase IV active against ESKAPE pathogens” (Eur J Med Chem, 2021)
Values after ≈ are worked out from the molar mass of the structure shown.

Key:
[1] = Inhibition of Staphylococcus aureus topoisomerase assessed as reduction in relaxation of supercoiled pNO1 DNA measured after 30 mins by fluorescence assay
How it was run: (§1)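 Enzyme run per an earlier-reported procedure; IC50 fitted from seven inhibitor concentrations, mean of three independent measurements.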

[2] = target: DNA gyrase (Escherichia coli, UniProt P0AES4+P0AES6); assay: Inhibition of Escherichia coli DNA gyrase assessed as reduction in supercoiling of relaxed pNO1 DNA measured after 30 mins by fluorescence assay
[3] = target: DNA gyrase (Staphylococcus aureus, UniProt P0A0K8+P20831); assay: Inhibition of Staphylococcus aureus DNA gyrase assessed reduction in supercoiling of relaxed pNO1 DNA measured after 30 mins by fluorescence assay
Chain of DNA gyrase (Staphylococcus aureus, UniProt P0A0K8+P20831) (P0A0K8 whole entry): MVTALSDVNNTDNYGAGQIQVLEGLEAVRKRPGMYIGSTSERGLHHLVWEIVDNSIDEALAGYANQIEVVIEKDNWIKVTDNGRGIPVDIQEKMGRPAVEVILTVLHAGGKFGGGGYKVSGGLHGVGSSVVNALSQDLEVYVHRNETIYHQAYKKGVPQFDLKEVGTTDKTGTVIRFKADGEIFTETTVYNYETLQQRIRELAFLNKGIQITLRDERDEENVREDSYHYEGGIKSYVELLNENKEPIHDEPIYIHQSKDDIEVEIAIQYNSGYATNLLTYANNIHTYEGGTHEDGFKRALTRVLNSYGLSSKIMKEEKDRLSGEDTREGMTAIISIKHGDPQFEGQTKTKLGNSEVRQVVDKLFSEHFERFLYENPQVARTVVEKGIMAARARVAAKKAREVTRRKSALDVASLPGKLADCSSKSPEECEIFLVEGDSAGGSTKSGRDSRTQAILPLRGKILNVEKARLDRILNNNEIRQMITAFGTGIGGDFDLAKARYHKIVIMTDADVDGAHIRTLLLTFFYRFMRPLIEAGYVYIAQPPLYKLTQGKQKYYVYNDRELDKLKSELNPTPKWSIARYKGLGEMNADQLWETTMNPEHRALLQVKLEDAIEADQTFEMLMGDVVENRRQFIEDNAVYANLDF
Chain of DNA gyrase (Staphylococcus aureus, UniProt P0A0K8+P20831) (P20831 whole entry): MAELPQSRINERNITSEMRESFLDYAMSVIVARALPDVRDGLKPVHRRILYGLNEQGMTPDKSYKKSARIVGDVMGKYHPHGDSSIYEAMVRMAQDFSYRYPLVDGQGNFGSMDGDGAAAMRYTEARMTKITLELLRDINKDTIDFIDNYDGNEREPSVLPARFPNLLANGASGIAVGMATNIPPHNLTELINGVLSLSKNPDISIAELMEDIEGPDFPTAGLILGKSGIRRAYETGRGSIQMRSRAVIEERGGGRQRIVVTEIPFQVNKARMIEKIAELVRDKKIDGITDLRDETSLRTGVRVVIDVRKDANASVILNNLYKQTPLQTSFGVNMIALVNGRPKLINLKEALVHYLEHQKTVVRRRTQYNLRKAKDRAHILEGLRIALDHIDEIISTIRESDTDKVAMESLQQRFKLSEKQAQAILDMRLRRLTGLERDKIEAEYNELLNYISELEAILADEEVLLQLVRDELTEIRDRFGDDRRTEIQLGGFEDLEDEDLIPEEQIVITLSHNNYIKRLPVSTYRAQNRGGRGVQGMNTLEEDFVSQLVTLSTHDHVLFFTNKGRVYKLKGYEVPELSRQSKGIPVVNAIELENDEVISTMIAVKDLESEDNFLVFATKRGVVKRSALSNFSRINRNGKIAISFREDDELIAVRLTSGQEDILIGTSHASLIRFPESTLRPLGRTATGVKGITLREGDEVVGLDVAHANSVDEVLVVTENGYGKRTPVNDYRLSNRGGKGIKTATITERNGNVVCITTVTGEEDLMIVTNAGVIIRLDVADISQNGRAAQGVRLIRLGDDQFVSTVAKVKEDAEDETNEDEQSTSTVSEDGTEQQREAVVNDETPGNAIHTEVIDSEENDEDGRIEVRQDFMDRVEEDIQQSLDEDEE

[4] = Inhibition of Escherichia coli topoisomerase assessed as reduction in relaxation of supercoiled pNO1 DNA measured after 30 mins by fluorescence assay; how it was run: as §1
[5] = test system: Staphylococcus aureus; assay: Antibacterial activity against Staphylococcus aureus ATCC 29213 assessed as inhibition of bacterial growth by CLSI protocol based broth microdilution assay; type: functional
[6] = test system: Klebsiella pneumoniae; assay: Antibacterial activity against Klebsiella pneumoniae ATCC 10031 assessed as inhibition of bacterial growth by CLSI protocol based broth microdilution assay; type: functional
[7] = test system: Acinetobacter baumannii; assay: Antibacterial activity against Acinetobacter baumannii ATCC 17978 assessed as inhibition of bacterial growth by CLSI protocol based broth microdilution assay; type: functional
[8] = test system: Enterococcus faecalis; assay: Antibacterial activity against Enterococcus faecalis ATCC 29212 assessed as inhibition of bacterial growth by CLSI protocol based broth microdilution assay; type: functional
[9] = test system: Pseudomonas aeruginosa; assay: Antibacterial activity against Pseudomonas aeruginosa ATCC 27853 assessed as inhibition of bacterial growth by CLSI protocol based broth microdilution assay; type: functional
[10] = test system: Escherichia coli; assay: Antibacterial activity against Escherichia coli ATCC 25922 assessed as inhibition of bacterial growth by CLSI protocol based broth microdilution assay; type: functional
[11] = test system: Staphylococcus aureus; assay: Antibacterial activity against methicillin-resistant Staphylococcus aureus ATCC 43300 assessed as inhibition of bacterial growth by CLSI protocol based broth microdilution assay; type: functional
How it was run: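 Minimum inhibitory concentration by standard serial broth microdilution following CLSI guidelines. Medium was MHBII broth (22 g/L powder: beef extract, casein acid hydrolysate, starch), with MHBII agar (14 g agar per L broth). Where noted, assayed without and with efflux pump substrate phenylalanine-arginine β-naphthylamide (PAβN).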

Row | Structure (SMILES) | IC50 [1] [nM] | IC50 [2] [nM] | IC50 [3] [nM] | IC50 [4] [nM] | MIC [5] [µg/mL] | MIC [6] [µg/mL] | MIC [7] [µg/mL] | MIC [8] [µg/mL] | MIC [9] [µg/mL] | MIC [10] [µg/mL] | MIC [11] [µg/mL]
1 | Cc1[nH]c(C(=O)Nc2nc3c(OCc4ccc(C(=O)O)cc4)cc(C(=O)O)cc3s2)c(Cl)c1Cl | 12 | < 10 | < 10 | 260 | – | – | – | – | – | – | –
2 | Cc1[nH]c(C(=O)Nc2nc3ccc(-c4nnn[nH]4)cc3s2)c(Cl)c1Cl | 270 | < 10 | 25 | 660 | 16 (≈ 40.6 µM) | 16 (≈ 40.6 µM) | > 64 | 1 (≈ 2.54 µM) | > 64 | > 64 | 16 (≈ 40.6 µM)
3 | O=C(O)c1cc(O)c2nc(NC(=O)c3cc(Br)c(Br)[nH]3)sc2c1 | 240 | – | 170 | 180 | – | – | – | – | – | – | –
4 | CCN(C(=O)c1[nH]c(C)c(Cl)c1Cl)c1nc2ccc(C(=O)O)cc2s1 | 230 | < 10 | 32 | > 1000 | 0.125 (≈ 0.314 µM) | 16 (≈ 40.2 µM) | 16 (≈ 40.2 µM) | 0.125 (≈ 0.314 µM) | > 64 | 32 (≈ 80.3 µM) | 8 (≈ 20.1 µM)
5 | Cc1[nH]c(C(=O)Nc2nc3c(F)cc(C(=O)O)cc3s2)c(Cl)c1Cl | 240 | < 10 | 17 | 200 | 0.5 (≈ 1.29 µM) | 4 (≈ 10.3 µM) | 8 (≈ 20.6 µM) | 0.0625 (≈ 0.161 µM) | 64 (≈ 165 µM) | 16 (≈ 41.2 µM) | 0.0625 (≈ 0.161 µM)
6 | Cc1[nH]c(C(=O)Nc2nc3ccc(C(=O)O)cc3s2)c(Cl)c1Cl | 66 | – | – | 500 | 1 (≈ 2.7 µM) | 1 (≈ 2.7 µM) | 4 (≈ 10.8 µM) | 0.125 (≈ 0.338 µM) | 8 (≈ 21.6 µM) | 4 (≈ 10.8 µM) | 0.125 (≈ 0.338 µM)
7 | Cc1[nH]c(C(=O)Nc2nc3c(OCCN4CCOCC4)cc(C(=O)O)cc3s2)c(Cl)c1Cl | 66 | < 10 | 17 | 220 | – | – | – | – | – | – | –
8 | O=C(O)c1ccc2nc(NC(=O)c3cc(Br)c(Br)[nH]3)sc2c1 | 300 | – | > 1000 | > 1000 | – | – | – | – | – | – | –
9 | Cc1[nH]c(C(=O)Nc2nc3c(OCc4ccccc4)cc(C(N)=O)cc3s2)c(Cl)c1Cl | > 1000 | – | > 1000 | > 1000 | – | – | – | – | – | – | –
10 | O=C(NO)c1ccc2nc(NC(=O)c3cc(Br)c(Br)[nH]3)sc2c1 | > 1000 | – | > 1000 | > 1000 | – | – | – | – | – | – | –
11 | Cc1[nH]c(C(=O)Nc2nc3c(OCCN)cc(C(=O)O)cc3s2)c(Cl)c1Cl | 160 | < 10 | 48 | > 1000 | – | – | – | – | – | – | –
12 | Cc1[nH]c(C(=O)Nc2nc3c(O)cc(C(=O)O)cc3s2)c(Cl)c1Cl | 120 | < 10 | 22 | 130 | 16 (≈ 41.4 µM) | 4 (≈ 10.4 µM) | > 64 | 2 (≈ 5.18 µM) | > 64 | > 64 | 4 (≈ 10.4 µM)
13 | Cc1[nH]c(C(=O)Nc2nc3c(OCc4cccc(F)c4)cc(C(=O)O)cc3s2)c(Cl)c1Cl | < 10 | – | < 10 | – | 0.0625 (≈ 0.126 µM) | > 64 | 2 (≈ 4.05 µM) | 0.001 (≈ 0.00202 µM) | 64 (≈ 129 µM) | – | 0.0625 (≈ 0.126 µM)
14 | Cc1[nH]c(C(=O)Nc2nc3c(OCc4ccccc4)cc(C#N)cc3s2)c(Cl)c1Cl | > 1000 | > 1000 | > 1000 | > 1000 | – | – | – | – | – | – | –
15 | Cc1[nH]c(C(=O)Nc2nc3cc(C(=O)O)ccc3s2)c(Cl)c1Cl | > 1000 | – | > 1000 | > 1000 | – | – | – | – | – | – | –
16 | COc1ccc2nc(NC(=O)c3[nH]c(C)c(Cl)c3Cl)sc2c1 | > 1000 | > 1000 | > 1000 | > 1000 | – | – | – | – | – | – | –
